Data taken from ChEMBL document CHEMBL4351008, “Discovery of novel pyrimidine-based benzothiazole derivatives as potent cyclin-dependent kinase 2 inhibitors with anticancer activity” (Eur J Med Chem, 2019).

Columns and labels:
MCF7 = experiment: Antiproliferative activity against human MCF7 cells incubated for 48 hrs by MTT assay; type: functional, cell-based; conditions: MCF7, 48 h
Outline: (§1)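 Cells kept at 37 °C in humidified 5% CO2: MDA-MB-231, MCF-7, HeLa and HCT116 in RPMI-1640; PC-3 in DMEM/F12; both media had 10% FBS. Compounds came from 60 mM DMSO stocks diluted in medium. At 70–80% confluence, cells got fresh medium with compound for 48 h at 37 °C, with 0.1% DMSO as negative control. MTT (5 mg/mL stock) was added for 4 h, and formazan was dissolved in DMSO and read at 570 nm. % inhibition was taken relative to control, IC50 was fitted, and data are mean ± SD of three independent experiments in duplicate.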

HCT-116 [1] = experiment: Induction of cell cycle arrest in human HCT116 cells assessed as accumulation at S phase at 0.35 uM incubated for 24 hrs by PI staining based flow cytometric analysis (reference value: 45.26%); type: functional
HeLa = experiment: Antiproliferative activity against human HeLa cells incubated for 48 hrs by MTT assay; type: functional, cell-based; outline: as §1
HCT-116 [2] = experiment: Induction of apoptosis in human HCT116 cells assessed as live cells at 0.35 uM incubated for 24 hrs by Annexin-V-FITC/propidium iodide staining based flow cytometric analysis (reference value: 97.7%); type: functional
HCT-116 [3] = experiment: Induction of apoptosis in human HCT116 cells incubated for 24 hrs by Annexin-V-FITC/propidium iodide staining based flow cytometric analysis; type: functional, cell-based
HCT-116 [4] = experiment: Induction of apoptosis in human HCT116 cells assessed as live cells at 1.4 uM incubated for 24 hrs by Annexin-V-FITC/propidium iodide staining based flow cytometric analysis (reference value: 97.7%); type: functional
HCT-116 [5] = experiment: Induction of cell cycle arrest in human HCT116 cells assessed as accumulation at G0/G1 phase at 0.35 uM incubated for 24 hrs by PI staining based flow cytometric analysis (reference value: 37.26%); type: functional
HCT-116 [6] = experiment: Induction of cell cycle arrest in human HCT116 cells assessed as debris content at 0.7 uM incubated for 24 hrs by PI staining based flow cytometric analysis (reference value: 0%); type: functional
HCT-116 [7] = experiment: Induction of apoptosis in human HCT116 cells assessed as necrotic cells at 0.7 uM incubated for 24 hrs by Annexin-V-FITC/propidium iodide staining based flow cytometric analysis (reference value: 0%); type: functional
HCT-116 [8] = experiment: Induction of apoptosis in human HCT116 cells assessed as live cells at 0.7 uM incubated for 24 hrs by Annexin-V-FITC/propidium iodide staining based flow cytometric analysis (reference value: 97.7%); type: functional
HCT-116 [9] = experiment: Induction of cell cycle arrest in human HCT116 cells assessed as accumulation at G2/M phase at 1.4 uM incubated for 24 hrs by PI staining based flow cytometric analysis (reference value: 17.48%); type: functional
HCT-116 [10] = experiment: Induction of apoptosis in human HCT116 cells assessed as necrotic cells at 0.35 uM incubated for 24 hrs by Annexin-V-FITC/propidium iodide staining based flow cytometric analysis (reference value: 0%); type: functional
HCT-116 [11] = experiment: Induction of apoptosis in human HCT116 cells assessed as late apoptotic cells at 0.35 uM incubated for 24 hrs by Annexin-V-FITC/propidium iodide staining based flow cytometric analysis (reference value: 0.027%); type: functional
[12] = target: T1, CDK2/Cyclin A2 (Homo sapiens) (UniProt P24941+P20248); experiment: Inhibition of CDK2/cyclin A2 (unknown origin) using histone H1 and ATP as substrate at 1 uM incubated for 40 mins by kinase-glo luminescence assay relative to control; type: protein-complex assay
Outline: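 Recombinant CDK2/cyclin A2 (0.2 µg/mL) was run with 0.1 mg/mL histone H1 and 10 µM ATP in 40 mM Tris pH 7.4, 10 mM MgCl2, 0.1 mg/mL BSA and 1 mM DTT, for 40 min at 30 °C. Compound was tested at 1 µM final, with 1% DMSO final. Remaining ATP was quantified by Kinase-Glo Plus luminescence, which is inversely related to kinase activity.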

HCT-116 [13] = experiment: Induction of cell cycle arrest in human HCT116 cells assessed as accumulation at G2/M phase at 0.35 uM incubated for 24 hrs by PI staining based flow cytometric analysis (reference value: 17.48%); type: functional
HCT-116 [14] = experiment: Induction of cell cycle arrest in human HCT116 cells assessed as accumulation at G0/G1 phase at 1.4 uM incubated for 24 hrs by PI staining based flow cytometric analysis (reference value: 37.26%); type: functional
HCT-116 [15] = experiment: Induction of cell cycle arrest in human HCT116 cells assessed as accumulation at G2/M phase at 0.7 uM incubated for 24 hrs by PI staining based flow cytometric analysis (reference value: 17.48%); type: functional
HCT-116 [16] = experiment: Antiproliferative activity against human HCT116 cells incubated for 48 hrs by MTT assay; type: functional, cell-based; conditions: HCT-116, 48 h; outline: as §1
HCT-116 [17] = experiment: Induction of apoptosis in human HCT116 cells assessed as early apoptotic cells at 0.7 uM incubated for 24 hrs by Annexin-V-FITC/propidium iodide staining based flow cytometric analysis (reference value: 2.28%); type: functional
CDK2/Cyclin A2 = CDK2/Cyclin A2 (Homo sapiens, UniProt P24941); experiment: Inhibition of CDK2/cyclin A2 (unknown origin) using histone H1 and ATP as substrate incubated for 40 mins by kinase-glo luminescence assay; type: protein-complex assay
[18] = target: T1, CDK2/Cyclin A2 (Homo sapiens); experiment: Potency index, ratio of AZD5438 IC50 to compound IC50 for CDK2/cyclin A2 (unknown origin) using histone H1 and ATP as substrate incubated for 40 mins by kinase-glo luminescence assay; type: protein-complex assay
HCT-116 [19] = experiment: Induction of cell cycle arrest in human HCT116 cells assessed as accumulation at S phase at 0.7 uM incubated for 24 hrs by PI staining based flow cytometric analysis (reference value: 45.26%); type: functional
HCT-116 [20] = experiment: Induction of cell cycle arrest in human HCT116 cells assessed as debris content at 0.35 uM incubated for 24 hrs by PI staining based flow cytometric analysis (reference value: 0%); type: functional
MDA-MB-231 = experiment: Antiproliferative activity against human MDA-MB-231 cells incubated for 48 hrs by MTT assay; type: functional, cell-based; conditions: MDA-MB-231, 48 h; outline: as §1
HCT-116 [21] = experiment: Induction of apoptosis in human HCT116 cells assessed as necrotic cells at 1.4 uM incubated for 24 hrs by Annexin-V-FITC/propidium iodide staining based flow cytometric analysis (reference value: 0%); type: functional
HCT-116 [22] = experiment: Induction of apoptosis in human HCT116 cells assessed as early apoptotic cells at 1.4 uM incubated for 24 hrs by Annexin-V-FITC/propidium iodide staining based flow cytometric analysis (reference value: 2.28%); type: functional
HCT-116 [23] = experiment: Induction of cell cycle arrest in human HCT116 cells assessed as debris content at 1.4 uM incubated for 24 hrs by PI staining based flow cytometric analysis (reference value: 0%); type: functional
HCT-116 [24] = experiment: Induction of cell cycle arrest in human HCT116 cells incubated for 24 hrs by PI staining based flow cytometric analysis; type: functional
HCT-116 [25] = experiment: Induction of cell cycle arrest in human HCT116 cells assessed as accumulation at G0/G1 phase at 0.7 uM incubated for 24 hrs by PI staining based flow cytometric analysis (reference value: 37.26%); type: functional
HCT-116 [26] = experiment: Induction of apoptosis in human HCT116 cells assessed as late apoptotic cells at 1.4 uM incubated for 24 hrs by Annexin-V-FITC/propidium iodide staining based flow cytometric analysis (reference value: 0.027%); type: functional
HCT-116 [27] = experiment: Induction of cell cycle arrest in human HCT116 cells assessed as accumulation at S phase at 1.4 uM incubated for 24 hrs by PI staining based flow cytometric analysis (reference value: 45.26%); type: functional
HCT-116 [28] = experiment: Induction of apoptosis in human HCT116 cells assessed as late apoptotic cells at 0.7 uM incubated for 24 hrs by Annexin-V-FITC/propidium iodide staining based flow cytometric analysis (reference value: 0.027%); type: functional
HCT-116 [29] = experiment: Induction of apoptosis in human HCT116 cells assessed as early apoptotic cells at 0.35 uM incubated for 24 hrs by Annexin-V-FITC/propidium iodide staining based flow cytometric analysis (reference value: 2.28%); type: functional
PC-3 = experiment: Antiproliferative activity against human PC3 cells incubated for 48 hrs by MTT assay; type: functional, cell-based; conditions: PC-3, 48 h; outline: as §1

IC50 (MCF7): 10900 nM
IC50 (HeLa): 450 nM
inhibition [12]: 94%
IC50 (HCT-116 [16]): 700 nM
IC50 (CDK2/Cyclin A2): 15.4 nM
Ratio IC50 [18]: 3
IC50 (MDA-MB-231): 1800 nM
IC50 (PC-3): 920 nM
SMILES: NS(=O)(=O)c1ccc(Nc2nccc(Nc3nc4ccc(F)cc4s3)n2)cc1
Activity (HCT-116 [1]): 39.03%
Activity (HCT-116 [2]): 80.8%
Activity (HCT-116 [3]): Dose-dependent effect
Activity (HCT-116 [4]): 51.4%
Activity (HCT-116 [5]): 36.61%
Activity (HCT-116 [6]): 6.86%
Activity (HCT-116 [7]): 0.384%
Activity (HCT-116 [8]): 64.3%
Activity (HCT-116 [9]): 46.92%
Activity (HCT-116 [10]): 0.027%
Activity (HCT-116 [11]): 9.07%
Activity (HCT-116 [13]): 24.36%
Activity (HCT-116 [14]): 34.57%
Activity (HCT-116 [15]): 33.51%
Activity (HCT-116 [17]): 13%
Activity (HCT-116 [19]): 30.88%
Activity (HCT-116 [20]): 0.74%
Activity (HCT-116 [21]): 0.414%
Activity (HCT-116 [22]): 19.1%
Activity (HCT-116 [23]): 39.3%
Activity (HCT-116 [24]): Dose-dependent effect
Activity (HCT-116 [25]): 35.61%
Activity (HCT-116 [26]): 29.1%
Activity (HCT-116 [27]): 18.51%
Activity (HCT-116 [28]): 22.3%
Activity (HCT-116 [29]): 10.1%
